# Results taken from the RNAGym collection of RNA variant scans (doi:10.1126/science.aae0568).
# Variants at the floor of the assay were thinned out.
# B1: tRNA (parent)
# chain: GUUCCGUUGGCGUAAUGGUAACGCGUCUCCCUCCUAAGGAGAAGACUGCGGGUUCGAGUCCCGUACGGAACG
# Variants of: B1
# Assay: yeast fitness relative to wild type (ratio to wild type); higher = fitter; tRNA-Arg(CCU), competitive growth, 37 C, YPD
# Method in brief: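 Changes in genotype frequencies gave Darwinian fitness relative to wild type. Frequencies were read by 100-nucleotide paired-end sequencing of gene amplicons before and after pooled Saccharomyces cerevisiae strains, carrying tRNA-Arg(CCU) gene variants at the native locus, were competed in YPD at 37°C for 24 hours in six replicates. A genotype was kept only with ≥ 100 starting reads, and estimates < 0.5 were set to 0.5.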
row,Variant,yeast fitness
1,U3C U8G U32A C33G,≤ 0.5
2,U3C C46A A70C,1.12
3,U3C C31U C49G,0.755
4,U3G C5U G51A,≤ 0.5
5,U3G U16G A21G C29A U32C C33U C34A,0.788
6,U3C U8G A20G C24G,≤ 0.5
7,U3G C11U U19C A20U A42C A65C,≤ 0.5
8,U3G U7A G9A A69U,≤ 0.5
9,U3C G63C,0.747
10,U3C G63A,0.909
11,U3C G58C,0.97
12,U3G U8C C61G G63C,≤ 0.5
13,U3C U8A A15C C31G C49U A57U G67C,≤ 0.5
14,U3C U35C A57G,0.541
15,U3G C5U G10A G18C C24U A45C,0.553
16,U3C G10A G52A U54C G56A G58A,≤ 0.5
17,U3C C31U A45U,0.718
18,U3G C30U A43U G48C G68C,≤ 0.5
19,U3G G17C C33A U53G U54A,≤ 0.5
20,U3G G44C C55G,≤ 0.5
21,U3C G18A,0.916
22,U3C G12A A21G C46G G50A,≤ 0.5
23,U3C G12A A45U C55U,≤ 0.5
24,U3G C66G,0.712

row,Variant,yeast fitness
1,U3G C66A,0.591
2,U3C G39A,0.898
3,U3C C46A G48A,0.877
4,U3C C34A G44A G52A C55U,0.562
5,U3G C30G C49U,≤ 0.5
6,U3C G12A G25A,0.992
7,U3C G18A C31A G56C A69C,≤ 0.5
8,U3C U7A A42C C49U C55U,≤ 0.5
9,U3G U8G U19A A69C,≤ 0.5
10,U3C U8C C27G C33A,≤ 0.5
11,U3G C33U,0.691
12,U3C G25A C29U,0.681
13,U3C G6A U54C C61G,≤ 0.5
14,U3C G23C,0.695
15,U3C C33A C61G,0.731
16,U3C G6C A14U G25A G38A U47A,≤ 0.5
17,U3G A45G A65G,0.729
18,U3C C30U A42G G58C,≤ 0.5
19,U3C U32A,0.817
20,C4A A14C G41A G48C C55A A65C,0.556
21,U3G C11U G68A,≤ 0.5
22,U3G A42G C62G,≤ 0.5
23,U3G C24U U28C,0.599
24,U3G A15G C24G G50A C55U,0.613

row,Variant,yeast fitness
1,U3G C11U C46U C61G,≤ 0.5
2,U3C C31G C34U G38A,≤ 0.5
3,U3C C46A G50A,0.731
4,U3C U19C C34U U53C,≤ 0.5
5,U3C U59C,0.961
6,U3C U16C G44A A45U C60A,≤ 0.5
7,U3G A40U A45U,0.585
8,U3G C24U C27G C30A A65U A69U,≤ 0.5
9,U3C G25A A37U,0.574
10,U3G C5U A65U,0.651
11,U3C C34G C49A G50A,≤ 0.5
12,U3C G68U,0.857
13,U3G C5G C11U C29U U32C,≤ 0.5
14,U3G U8A G18C,0.63
15,U3C G51C,0.521
16,U3C G6C U7G C24G C27A U28A G41A,0.618
17,U3G C62U A70U,0.551
18,U3C G12A G44C,0.546
19,U3G,0.978
20,U3C U16C C30G C31G A37U G56C,≤ 0.5
21,U3G U53G,0.587
22,U3C C55A C60A,≤ 0.5
23,U3C U19A C27U,0.696
24,U3G U16A,0.938

row,Variant,yeast fitness
1,U3C U8G U32A C33G C62U A65G,≤ 0.5
2,U3G C11U U35A G38A C66U,≤ 0.5
3,U3C C30G U64A A70C,≤ 0.5
4,U3G C30G A40C C46U C49U G68C,≤ 0.5
5,U3C U28G A57C,≤ 0.5
6,U3G U16A A45U A70G,≤ 0.5
7,U3G U28G,0.661
8,U3G C62U,0.873
9,U3G C62G,0.739
10,U3G U26A A70C,1.27
11,U3G C5U U26A G38A C62U A70U,≤ 0.5
12,U3G A21C G51A,0.605
13,U3C C30A C31U,0.747
14,U3G C4U C22A,≤ 0.5
15,U3G A14G C62A,0.603
16,U3C G17A U54C,≤ 0.5
17,U3C C55A,0.687
18,U3C C55U,0.687
19,U3G C60A C66U,≤ 0.5
20,U3G C24U C31U A69U,0.839
21,U3C G38A G48A,0.595
22,U3G A37G,0.724
23,U3G C30U G48A,≤ 0.5
24,U3G C4U U35A G58A G67A,≤ 0.5

row,Variant,yeast fitness
1,U3C G6A G18C C30U C31U A65U,≤ 0.5
2,U3C G10C C55G,≤ 0.5
3,U3G U26A,0.944
4,U3G C24A G58A,≤ 0.5
5,U3C U26C G44C U54A,≤ 0.5
6,U3G G9C C33G C46U,≤ 0.5
7,U3G U8C C33U C66A,≤ 0.5
8,U3C U7A G44C C61U C62U G63C C66U A69G,≤ 0.5
9,U3G C5U U26A A45C U59C,≤ 0.5
10,U3C U7C U8A A15U G50A U53A,≤ 0.5
11,U3C G12A U13C A37C A45U G48C,≤ 0.5
12,U3C C30A,1.06
13,U3G C29G A45G,0.594
14,U3C G9A A21G A40G G56A U64C,≤ 0.5
15,U3G A21G A57C,≤ 0.5
16,U3G C11G A65U C66U,≤ 0.5
17,U3C G38C,0.813
18,U3C G38A,1.05
19,U3G U26A C29A C34A G38A G67C,0.712
20,U3C U7G G38C,≤ 0.5
21,U3G C29A,0.533
22,U3C C31U C34U U35A U53A G58A G68A,≤ 0.5
23,U3G C22U A57G C60A,≤ 0.5
24,U3C C30A C31G C49A C60U G67A,≤ 0.5

row,Variant,yeast fitness
1,U3C G52A,0.743
2,U3C G6C C46A,0.645
3,U3C U13C G17A C24U G52A,≤ 0.5
4,U3C U7A,0.772
5,U3C U19A C27G C62U,≤ 0.5
6,U3G A14G A43U U54A A57C,≤ 0.5
7,U3G G39A A40G A57U C66U,≤ 0.5
8,U3G C11U U64C,≤ 0.5
9,U3G C11U U19C A20U A42C A65C A69U,0.537
10,U3G G10C U26C,≤ 0.5
11,U3G U35C A43U U54A A57C,≤ 0.5
12,U3C G51A A69C,0.602
13,U3G U8C,0.681
14,U3C C49G A65U,0.658
15,U3C G25C G48A,0.598
16,U3C G67A,0.871
17,U3C G12A A14U U54A A57U,≤ 0.5
18,U3G C4A G6A U35C,≤ 0.5
19,U3C G10A C22A C24G,≤ 0.5
20,U3G C5A G63A,≤ 0.5
21,U3G U8C G68C,≤ 0.5
22,U3C G18C C30U A36U C55A,≤ 0.5
23,U3C G23C C66U,≤ 0.5
24,U3C G6A G23C C49G U53G A57G,≤ 0.5

row,Variant,yeast fitness
1,U3G G48C,1.06
2,U3G C5U C30U A40U C49U,≤ 0.5
3,U3C U32G C61A C62A,0.53
4,U3G A43G A65U,0.701
5,U3C G17C,0.78
6,U3C C61U U64C,0.72
7,U3C U19G C61U,≤ 0.5
8,U3C G18A C31G,≤ 0.5
9,U3C C31U C46A,0.79
10,U3C U7A C29A G58A C61G A70U,0.531
11,U3G U8A C31A C49A,≤ 0.5
12,U3G C5G A20C A43C,0.557
13,U3G C24U G58A U59A A65U,0.514
14,U3C G56A A69C,0.802
15,U3G G6A G17C C31G,≤ 0.5
16,U3G G6A A15G C34A A70G,≤ 0.5
17,U3C C29U G58C,0.58
18,U3G C5U G10A C55U,≤ 0.5
19,U3G C11U A21U G44C A57U,≤ 0.5
20,U3C U26A C31U,1.02
21,U3C C31U G68C,0.664
22,U3C U26C C30U A37G C61A,≤ 0.5
23,U3G U13A U16A,0.65
